Source: ChEMBL document CHEMBL1124782, “DNA binding by antitumor anthracene derivatives” (J Med Chem, 1990)

Legend:
Nucleic Acid [1] = test: Cubic spline relative binding strength was determined by using spectrophotometric titration; type: nucleic-acid assay; conditions: Bos taurus
Procedure, shortened: (§1)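 Calf thymus DNA (<3% protein) titrated by UV-visible absorbance in 0.1 M NaCl, 0.01 M sodium phosphate, 0.001 M EDTA, pH 7.0. Drug stock about 2×10^-4 M. DNA prepared fresh at 5×10^-4 M (base pairs) for each titration. Free and bound drug extinction coefficients came from Beer's law plots. Bound/free data were fitted by McGhee-von Hippel equations or by a cubic spline derivative analysis.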

Nucleic Acid [2] = test: Apparent binding constant (McGhee-von Hippel) was determined by using spectrophotometric titration; type: nucleic-acid assay; conditions: Bos taurus; procedure, shortened: as §1
[3] = pKa value for amino group in the compound; type: physicochemical
Procedure, shortened: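 0.2 mmol of compound, as free base or dihydrochloride, was dissolved in 0.0392 N HCl to give 1 mequiv acid beyond full protonation of the amino groups. The solution was stirred and titrated with 0.0242 N NaOH with pH monitoring. Macroscopic pKa was read at 0.5 equiv base per functional group. Poorly soluble material was titrated in very dilute solution.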

Nucleic Acid [4] = test: (§2) delta Tm value is the difference between Tm(melting temperature) for calf thymus DNA with drug and without drug(Tm = 71 degree C for DNA alone); type: nucleic-acid assay; conditions: Bos taurus
Nucleic Acid [5] = test: as §2; type: functional; conditions: Bos taurus

SMILES | Relative binding (Nucleic Acid [1]) | K app (Nucleic Acid [2]) | pKa ([3]; read-out: pKa1) | pKa ([3]; read-out: pKa2) | pKa ([3]; read-out: pKa3) | pKa ([3]; read-out: pKa4) | ΔTm (Nucleic Acid [4]) | ΔTm (Nucleic Acid [5]) | pKa [3]
CN(C)CCNCc1c2ccccc2c(CNCCN(C)C)c2ccccc12 | 0.75 | 0.1 µM⁻¹ | 3.9 | 5.35 | 8.4 | 9.4 | 12 °C | – | –
NCCNCc1c2ccccc2c(CNCCN)c2ccccc12 | 0.75 | 0.27 µM⁻¹ | – | – | – | – | 14 °C | – | –
CN1CCN=C1/C=C/c1c2ccccc2c(/C=C/C2=NCCN2)c2ccccc12 | 1.08 | 8.29 µM⁻¹ | – | – | – | – | > 20 °C | – | –
c1ccc2c(CNCCN3CCOCC3)c3ccccc3c(CNCCN3CCOCC3)c2c1 | – | – | 3.85 | 6.3 | 7.5 | 8.5 | – | 5 °C | –
CCN1CCCC(NCc2c3ccccc3c(CNC3CCCN(CC)C3)c3ccccc23)C1 (stereo not given) | 0.75 | 0.0605 µM⁻¹ | 2.4 | 3 | 5.2 | 9.15 | 16 °C | – | –
OCCCCCNCc1c2ccccc2c(CNCCCCCO)c2ccccc12 | 0.84 | 0.0532 µM⁻¹ | – | – | – | – | 13 °C | – | 8
CNCCN(C)Cc1c2ccccc2c(CN(C)CCNC)c2ccccc12 | – | – | – | – | – | – | – | 3 °C | –
CN(C)CCN(C)Cc1c2ccccc2c(CN(C)CCN(C)C)c2ccccc12 | – | – | 3.1 | 4.2 | 8.45 | 9.45 | – | 1 °C | –
C(=N\NC1=NCCN1)/c1c2ccccc2c(/C=N/NC2=NCCN2)c2ccccc12 [BISANTRENE] | 1.03 | 9.03 µM⁻¹ | 6.8 | – | – | – | 19 °C | – | –
CC(C)N(CCNCc1c2ccccc2c(CNCCN(C(C)C)C(C)C)c2ccccc12)C(C)C | – | – | – | – | – | – | – | 9 °C | –
